One data set can be described thus: Cyclic voltammetry. The settings on record: acetonitrile; for ipa/ipc, ratio of anodic to cathodic current / ΔEp, wave potential separation (Epa − Epc): scan rate 100 mV s−1; for E1/2, half wave potential (E1/2 = (Epa + Epc)/2) / Epa, anodic wave potential / Epc, cathodic wave potential: scan rate 100 mV s−1, V vs. Ag/AgCl. It is filed as physicochemical. In short, it runs like this:
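Test compound at 0.5 mM in anhydrous acetonitrile with 0.1 M […] as background electrolyte. Three-electrode cell: glassy carbon working, Pt wire counter, Ag/AgCl reference. Scanned from −1.7 to +1.0 V at 100 mV s−1 with a 20 mV E step, 6 cycles per compound, at 25 °C. Half-wave potentials were taken from the voltammograms.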

Data set [1] relates to L. donovani strain 9515 amastigotes. Nature of the data set: Intramacrophage antileishmanial assay. The settings on record: antimonial-resistant L. donovani; activity retained 72 hours post lysis. It is filed as cell-based, Leishmania donovani.
The subject of data set [2] is L. major strain IR173 amastigotes. The data set is described as follows: Intramacrophage antileishmanial assay. Type of data set: cell-based, Leishmania major. The following applies: activity retained 72 hours post macrophage lysis.
Data set [3] is described as follows: Host macrophage cytotoxicity, resazurin assay. The following applies: human, PMA-differentiated THP-1 cells (macrophages). It is filed as cell-based. In general terms: The colour change of resazurin is a common sign of viable cells or microbes.
The subject of a further data set is Vero cells. The data set is described as follows: General/basal cytotoxicity, resazurin assay.
For data set [4] the following is noted: historical data ref 35; cited from earlier work.
Data set [5] deals with T. cruzi strain CL trypomastigotes. The data set is described as follows: T. cruzi antitrypomastigote assay. It is filed as cell-based, Trypanosoma cruzi. The following applies: >10 = did not qualify at 10 μM screen.
Data set [6] concerns L. major strain IR173 promastigotes. Nature of the data set: Leishmania antipromastigote assay. It is filed as cell-based. The following applies: read-out: Anti-promastigote activity IC50.

SMILES strings stand for the structures. Several values for one entry are separate records, joined by “and”; a condition that tells them apart may be missing. Identical values can stand only once. Entries after “also recorded” stand apart in the source; their conditions may differ. A value given as a limit tells only on which side of the number the result lay.

The IC50 is the midpoint of a concentration-inhibition curve.

As to `O=[N+]([O-])c1ccc(/C=N/N=C/c2ccc([N+](=O)[O-])o2)cc1` [9a, (1E,2E)-1-(4-Nitrobenzylidene)-2-[(5-nitrofuran-2-yl)methylene]hydrazine], in the data set “Cyclic voltammetry”, the “ipa/ipc, ratio of anodic to cathodic current” value came to 0.963; the “ΔEp, wave potential separation (Epa − Epc)” value was determined as 0.22 V; the “E1/2, half wave potential (E1/2 = (Epa + Epc)/2)” value was −0.95 V; the “Epa, anodic wave potential” value is −0.84 V. Further, the “Epc, cathodic wave potential” value in the data set “Cyclic voltammetry” was −1.06 V. Moreover, the “Cidal anti-amastigote activity against L. donovani” value in data set [1] is on record as “cidal”. In data set [2], the “Cidal anti-amastigote activity against L. major” value is “cidal”.

Consider `O=[N+]([O-])c1ccc(/C=N/N=C/c2ccc(Br)cc2)o1` [4a, (1E,2E)-1-(4-Bromobenzylidene)-2-[(5-nitrofuran-2-yl)methylene]hydrazine], for which, in the data set “Cyclic voltammetry”, the “ipa/ipc, ratio of anodic to cathodic current” value turned out to be 0.891; the “ΔEp, wave potential separation (Epa − Epc)” value was 0.26 V; the “E1/2, half wave potential (E1/2 = (Epa + Epc)/2)” value is −0.93 V; the “Epa, anodic wave potential” value is on record as −0.80 V. Also, the “Epc, cathodic wave potential” value in “Cyclic voltammetry” is reported as −1.06 V. The IC50 at 72 h in data set [3] is greater than 100 µM. In addition, in data set [1], the “Cidal anti-amastigote activity against L. donovani” value was “cidal”. Besides, in the data set on Vero cells, the “Toxicity to mammalian cells, class in words” value is on record as “low toxicity; also recorded: non-toxic”. Also, the “Cidal anti-amastigote activity against L. major” value in data set [2] is recorded as “cidal”.

Turning to `CC1CS(=O)(=O)CCN1/N=C/c1ccc([N+](=O)[O-])o1` (centres unmarked) [NTX, Nifurtimox], in data set [4], the “E1/2, half wave potential” value was −0.88 V and −0.88 ^g V.

With `O=[N+]([O-])c1ccc(/C=N/N=C/c2ccco2)cc1` [compound 12, (E)-1-(Furan-2-ylmethylene)-2-[(E)-4-nitrobenzylidene]hydrazine], the “General cytotoxicity Vero IC50” value in the data set with Vero cells (Vero cells, 48 h, mean ± SD) is on record as “complete loss”. For the same molecule, the “Anti-trypomastigote activity IC50” value in data set [5] is recorded as “complete loss”.

Regarding `C[C@@H]1[C@H](O)[C@@H](C)/C=C/C=C/C=C/C=C/C=C/C=C/C=C/[C@H](O[C@@H]2O[C@H](C)[C@@H](O)[C@H](N)[C@@H]2O)C[C@@H]2O[C@](O)(C[C@@H](O)C[C@@H](O)[C@H](O)CC[C@@H](O)C[C@@H](O)CC(=O)O[C@H]1C)C[C@H](O)[C@H]2C(=O)O` [AmB, amphotericin B], the half-inhibitory concentration (IC50) in data set [6] was found to be 0.03 ± 0.01 µM.

(Values after publication PMC10583827 (RSC Medicinal Chemistry, 2023).)
